Drawing on ChEMBL document CHEMBL1122937, “[(Aminomethyl)arloxy]acetic acid esters. A new class of high-ceiling diuretics. 3. Variation in the bridge between the aromatic rings to complete mapping of the receptor” (J Med Chem, 1985), this text covers ED2, pKa and logD for twelve compounds.

In data set [1] the test system is Rattus norvegicus. The experiment in a line: Natriuretic potency expressed as oral dose necessary to produce an excretion of 2 mequiv of Na+/kg in the rat urine during the 4 hr period after dosing. Type of data set: functional. In outline:
(§1)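 Rats were dosed orally in dose–response experiments. Urine volume, Na+, K+ and Cl- were measured. ED2 is the oral dose in mg/kg giving excretion of 2 mequiv Na+/kg in urine over the 4 h after dosing.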

Data set [2] in a line: pKa value was evaluated. The class given is physicochemical. In a few lines: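 UV absorption spectra were recorded in a buffer series spanning the pH range from fully protonated to fully deprotonated phenolic OH. Absorbance vs pH curves were fit by nonlinear regression, solving for the extinction coefficients of both forms and the pKa. For the amine pKa the buffers were extended to pH 12.0.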

A short description of data set [3]: Distribution coefficient in octanol-pH 7.0 phosphate buffer was measured at room temperature. The class given is physicochemical.
For data set [4], the system named is Rattus norvegicus. The experiment in a line: Natriuretic potency expressed as oral dose necessary to produce an excretion of 2 mequiv of Na+/kg in the rat urine during the 4 hr period after dosing; Inactive. The class given is functional, organism-based. In outline:
as §1

The test system of data set [5] is Rattus norvegicus. The experiment in a line: Natriuretic potency expressed as oral dose necessary to produce an excretion of 2 mequiv of Na+/kg in the rat urine during the 4 h period after dosing; Inactive. The class given is functional, organism-based. In outline:
as §1

The structures appear in SMILES notation. The source made the active and inactive calls. The rule behind the calls is not given here.

With `COC(=O)COc1ccc([S+]([O-])c2ccc(O)c(CN)c2)c(Cl)c1Cl.Cl` (stereo unspecified), the ED2 in the data set with Rattus norvegicus [1] came out at 16.3 mg/kg. With `CCOC(=O)COc1ccc(C(=O)c2ccc(O)c(CN)c2)c(Cl)c1Cl.Cl`, the pKa in data set [2] was determined as 6.38. The same compound had a logD in data set [3] of 1.41. In addition, the ED2 in the data set with Rattus norvegicus [1] turned out to be 2.5 mg/kg. For the compound `CCOC(=O)COc1ccc(C(=O)c2ccc(O)c(CN)c2)cc1`, the pKa in data set [2] amounted to 7.34. Moreover, the log distribution coefficient (logD) in data set [3] worked out at 0.3. `CCOC(=O)COc1ccc(Cc2ccc(O)c(CN)c2)c(Cl)c1Cl.Cl` had a pKa in data set [2] of 8.73. In data set [3], the logD was 1.66. Further, the ED2 in the data set on Rattus norvegicus [1] was 7.5 mg/kg.

In the case of `CCOC(=O)COc1ccc(-c2ccc(O)c(CN)c2)c(Cl)c1Cl`, the ED2 entry with Rattus norvegicus [4] was “inactive”.

With `CCOC(=O)COc1ccc(COc2ccc(O)c(CN)c2)c(Cl)c1Cl`, in the data set on Rattus norvegicus [4], the ED2 result was “inactive”.

As to `CCOC(=O)COc1ccc(C(=O)C(=O)c2ccc(O)c(CN)c2)c(Cl)c1Cl`, in the data set on Rattus norvegicus [4], the ED2 result was “inactive”. On the same count and under the same terms, with `CCOC(=O)COc1ccc(C(=O)Nc2ccc(O)c(CN)c2)c(Cl)c1Cl` the entry was “inactive”. For `CCOC(=O)COc1ccc2c(-c3ccc(O)c(CN)c3)noc2c1Cl.Cl`, the ED2 in the data set on Rattus norvegicus [1] is 35 mg/kg.

In turn, `CCOC(=O)COc1ccc(Oc2ccc(O)c(CN)c2)c(Cl)c1Cl.Cl` displayed a pKa in data set [2] of 8.55. The compound further came in with a logD in data set [3] of 1.82. For the same compound, the ED2 with Rattus norvegicus [1] amounted to 0.8 mg/kg. Turning to `CCOC(=O)COc1ccc(Sc2ccc(O)c(CN)c2)c(Cl)c1Cl.Cl`, the ED2 with Rattus norvegicus [1] was determined as 1 mg/kg. In turn, `CCOC(=O)COc1ccc(S(=O)(=O)c2ccc(O)c(CN)c2)c(Cl)c1Cl` displayed a pKa in data set [2] of 6.67. For the same compound, the logD in data set [3] turned out to be 1.25. Further, in the data set on Rattus norvegicus [5], the ED2 result was “inactive”.
